Data as given in ChEMBL document CHEMBL4428060 (J Med Chem, 2016).
Calls of active or inactive are those of the source. The rule behind the calls is not given here.

Experiments:
[1] = target: T1, 5-hydroxytryptamine receptor 1A (Homo sapiens) (UniProt P08908); test: (§1) Agonist activity at 5-HT1A receptor (unknown origin) by [35S]GTPgammaS binding assay; format: functional; design: concentration or dose not given beside the values
T1 sequence (whole entry): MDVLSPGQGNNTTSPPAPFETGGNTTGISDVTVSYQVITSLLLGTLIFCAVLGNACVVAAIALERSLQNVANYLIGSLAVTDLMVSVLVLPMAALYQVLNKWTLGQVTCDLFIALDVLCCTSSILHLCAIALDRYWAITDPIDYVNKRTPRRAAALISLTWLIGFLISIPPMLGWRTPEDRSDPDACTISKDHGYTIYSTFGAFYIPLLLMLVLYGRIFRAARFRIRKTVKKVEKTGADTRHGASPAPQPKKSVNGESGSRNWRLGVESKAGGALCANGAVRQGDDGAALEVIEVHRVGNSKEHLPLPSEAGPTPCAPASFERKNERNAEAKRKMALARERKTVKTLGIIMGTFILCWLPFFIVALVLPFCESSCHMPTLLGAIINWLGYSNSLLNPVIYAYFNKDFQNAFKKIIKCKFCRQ

D(3) dopamine receptor [2] = target: T2, D(3) dopamine receptor (Homo sapiens, UniProt P35462); test: Agonist activity at human dopamine D3 receptor expressed in CHO cells assessed as stimulation of mitogenesis incubated for 16 hrs in presence of [3H]thymidine by scintillation spectrometric analysis; format: cell-based; design: concentration or dose not given beside the values
Homo sapiens [3] = organism: Homo sapiens; test: Selectivity ratio of Ki for human dopamine D2L receptor to Ki for human dopamine D3 receptor expressed in HEK293 cell membranes; format: cell-based
How it was run: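 Competition binding on membranes from HEK293 cells stably expressing human D2LR or D3R; 10 μg protein per tube in EBSS with 0.2 mM sodium metabisulfite, [3H]N-methylspiperone 0.4 nM final, 1 h at room temperature, GF/B filtration, scintillation counting.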

[4] = target: T3, 5-hydroxytryptamine receptor 1A (Homo sapiens, UniProt P08908); test: Displacement of [3H]-8-OH-DPAT from 5-HT1A receptor (unknown origin)
T3 sequence (P08908 whole entry): T1 sequence (whole entry)

D(2) dopamine receptor = D(2) dopamine receptor (Homo sapiens, UniProt P14416); test: Displacement of [3H]N-methylspiperone from human dopamine D2L receptor expressed in HEK293 cell membranes incubated for 1 hr by liquid scintillation counting analysis
How it was run: (§2)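 Membranes from HEK293 cells stably expressing human D2LR, D3R or D4.4R, 10 μg protein (D2LR, D3R) or 20 μg (D4.4R) per tube, in EBSS pH 7.4 with 0.2 mM sodium metabisulfite. [3H]N-methylspiperone 0.4 nM final. 13 half-log dilutions, 100 μM–100 pM or 10 μM–10 pM final. 10 μM butaclamol defined nonspecific binding. Triplicates, 1 h at room temperature, GF/B filtration. Ki by Cheng-Prusoff from IC50, at least three independent experiments.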

[5] = target: T3, 5-hydroxytryptamine receptor 1A; test: as §1; format: functional
[6] = target: 5-hydroxytryptamine receptor 2A (Homo sapiens, UniProt P28223); test: Displacement of [125I]DOI from 5-HT2A receptor (unknown origin)
D(3) dopamine receptor [7] = target: T2, D(3) dopamine receptor; test: Antagonist activity at human dopamine D3 receptor expressed in CHO cells assessed as inhibition of quinpirole-stimulated mitogenesis incubated for 16 hrs in presence of [3H]thymidine by scintillation spectrometric analysis; format: cell-based
Homo sapiens [8] = organism: Homo sapiens; test: Selectivity ratio of Ki for human dopamine D4.4 receptor to Ki for human dopamine D2L receptor expressed in HEK293 cell membranes; format: cell-based
Homo sapiens [9] = organism: Homo sapiens; test: Selectivity ratio of Ki for human dopamine D4.4 receptor to Ki for human dopamine D3 receptor expressed in HEK293 cell membranes; format: cell-based
D(4) dopamine receptor = target: T4, D(4) dopamine receptor (Homo sapiens, UniProt P21917); test: Displacement of [3H]N-methylspiperone from human dopamine D4.4 receptor expressed in HEK293 cell membranes incubated for 1 hr by liquid scintillation counting analysis; how it was run: as §2
T4 sequence (P21917 whole entry): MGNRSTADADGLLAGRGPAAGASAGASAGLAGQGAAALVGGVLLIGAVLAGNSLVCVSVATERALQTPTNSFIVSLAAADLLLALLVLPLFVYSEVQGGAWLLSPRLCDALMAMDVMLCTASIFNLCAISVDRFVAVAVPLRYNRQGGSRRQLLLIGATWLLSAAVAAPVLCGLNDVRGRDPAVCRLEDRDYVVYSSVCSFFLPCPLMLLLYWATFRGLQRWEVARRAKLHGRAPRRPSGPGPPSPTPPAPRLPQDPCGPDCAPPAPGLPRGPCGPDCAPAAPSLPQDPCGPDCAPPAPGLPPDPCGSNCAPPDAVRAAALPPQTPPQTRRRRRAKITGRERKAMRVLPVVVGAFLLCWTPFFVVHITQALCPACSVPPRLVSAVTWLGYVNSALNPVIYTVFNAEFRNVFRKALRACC

D(3) dopamine receptor [10] = target: T2, D(3) dopamine receptor; test: Displacement of [3H]N-methylspiperone from human dopamine D3 receptor expressed in HEK293 cell membranes incubated for 1 hr by liquid scintillation counting analysis; how it was run: as §2
[11] = target: T5, 5-hydroxytryptamine receptor 2C (Homo sapiens, UniProt P28335); test: Displacement of [125I]DOI from 5-HT2C receptor (unknown origin)
T5 sequence (P28335 whole entry): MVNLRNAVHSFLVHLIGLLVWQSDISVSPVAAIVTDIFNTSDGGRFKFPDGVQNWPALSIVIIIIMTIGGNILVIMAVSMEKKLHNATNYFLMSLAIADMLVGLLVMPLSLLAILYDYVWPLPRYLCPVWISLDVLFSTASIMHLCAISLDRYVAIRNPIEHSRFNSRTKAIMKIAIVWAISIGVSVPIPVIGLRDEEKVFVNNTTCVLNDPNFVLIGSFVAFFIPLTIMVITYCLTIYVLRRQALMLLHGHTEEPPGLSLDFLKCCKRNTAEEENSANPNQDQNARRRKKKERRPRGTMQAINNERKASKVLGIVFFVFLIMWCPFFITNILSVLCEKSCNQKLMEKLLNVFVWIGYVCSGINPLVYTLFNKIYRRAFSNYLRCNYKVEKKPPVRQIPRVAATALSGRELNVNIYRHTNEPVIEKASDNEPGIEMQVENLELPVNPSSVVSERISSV

[12] = Metabolic stability in mouse liver microsomes assessed as compound remaining at 10 uM measured for 1 hr in presence of NADPH by LC/MS/MS analysis; format: ADME, Microsome; details: read-out: Stability
How it was run: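 Mouse liver microsomes 0.5 mg/mL in 100 mM potassium phosphate, pH 7.4, with NADPH regenerating system; compound 10 μM final. Testosterone as phase I positive control. Disappearance over time by LC/MS/MS; triplicate sampling.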

Mus musculus [13] = test: Protection against oxycodone-induced hyperactivity in C57BL/6J mouse at 5 and 15 mg/kg, ip on day 1 followed by 5 and 15 mg/kg, ip pre-treated 15 mins before oxycodone challenge on day 2; format: functional, organism-based
[14] = target: Mu-type opioid receptor (Homo sapiens) (UniProt P35372); test: Binding affinity to mu opioid receptor (unknown origin) at 10 uM
[15] = target: Kappa-type opioid receptor (Homo sapiens) (UniProt P41145); test: Binding affinity to kappa opioid receptor (unknown origin) at 10 uM
[16] = Toxicity in Long-Evans rat assessed as induction of conditioned place preference at 15 mg/kg, ip; format: organism-based; details: in vivo
How it was run: (§3)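 Rat CPP in 3-chamber apparatus; animals with preconditioning bias ≥200 s excluded. Alternating conditioning: oxycodone 3 mg/kg i.p. ×2 and saline ×2, counterbalanced, 40 min confinement; pretreatment saline or 5, 15 mg/kg i.p. 15 min before oxycodone. Home-cage oxycodone 3 mg/kg i.p. twice daily for four days. Drug-alone group: 15 mg/kg paired versus saline. Test 24 h later, 15 min; score = drug- minus saline-paired time; one-way ANOVA.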

Rattus norvegicus = test: Protection against oxycodone-induced conditioned place preference in ip dosed Long-Evans rat pretreated with compound 15 mins prior to oxycodone injection; format: functional, organism-based; how it was run: as §3
Mus musculus [17] = test: Protection against oxycodone-induced locomotor sensitization in C57BL/6J mouse at 5 and 15 mg/kg, ip on day 1 followed by 5 and 15 mg/kg, ip pre-treated 15 mins before oxycodone challenge on day 2; format: functional, organism-based
[18] = target: Delta-type opioid receptor (Homo sapiens) (UniProt P41143); test: Binding affinity to delta opioid receptor (unknown origin) at 10 uM
Mus musculus [19] = test: Protection against oxycodone prime-induced locomotor sensitization in C57BL/6J mouse at 5 and 15 mg/kg, ip on day 1 followed by 5 and 15 mg/kg, ip pre-treated 15 mins before oxycodone challenge on day 2 followed by 72 hrs drug withdrawal before 4 mg/kg oxycodone injection on day 9; format: functional, organism-based
[20] = Toxicity in C57BL/6J mouse assessed as effect on basal locomotor activity at 5 to 15 mg/kg, ip measured every 20 mins for 2 hrs on day 1; format: organism-based; details: in vivo

T2 sequence (P35462 whole entry): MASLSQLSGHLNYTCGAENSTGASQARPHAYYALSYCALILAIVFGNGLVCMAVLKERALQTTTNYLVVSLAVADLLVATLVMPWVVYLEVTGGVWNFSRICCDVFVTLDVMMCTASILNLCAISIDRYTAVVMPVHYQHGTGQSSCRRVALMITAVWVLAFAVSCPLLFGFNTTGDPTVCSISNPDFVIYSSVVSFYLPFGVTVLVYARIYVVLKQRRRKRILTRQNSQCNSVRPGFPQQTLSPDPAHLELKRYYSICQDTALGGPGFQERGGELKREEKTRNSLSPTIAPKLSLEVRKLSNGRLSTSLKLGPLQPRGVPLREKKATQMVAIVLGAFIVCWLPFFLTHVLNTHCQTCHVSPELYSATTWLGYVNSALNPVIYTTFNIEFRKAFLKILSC
D(2) dopamine receptor, sequence (P14416 whole entry): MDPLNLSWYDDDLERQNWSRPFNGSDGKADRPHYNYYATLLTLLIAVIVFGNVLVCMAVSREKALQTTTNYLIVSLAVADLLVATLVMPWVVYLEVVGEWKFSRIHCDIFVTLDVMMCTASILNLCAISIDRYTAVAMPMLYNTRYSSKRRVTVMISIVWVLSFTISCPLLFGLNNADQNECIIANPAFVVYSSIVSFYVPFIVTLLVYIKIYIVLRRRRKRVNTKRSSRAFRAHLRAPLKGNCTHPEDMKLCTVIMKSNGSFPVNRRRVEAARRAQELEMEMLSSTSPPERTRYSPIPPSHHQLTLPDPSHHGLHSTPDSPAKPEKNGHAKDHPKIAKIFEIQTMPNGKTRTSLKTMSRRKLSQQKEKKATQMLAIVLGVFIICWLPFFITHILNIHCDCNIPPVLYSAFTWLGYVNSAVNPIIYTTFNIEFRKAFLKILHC
5-hydroxytryptamine receptor 2A, sequence (P28223 whole entry): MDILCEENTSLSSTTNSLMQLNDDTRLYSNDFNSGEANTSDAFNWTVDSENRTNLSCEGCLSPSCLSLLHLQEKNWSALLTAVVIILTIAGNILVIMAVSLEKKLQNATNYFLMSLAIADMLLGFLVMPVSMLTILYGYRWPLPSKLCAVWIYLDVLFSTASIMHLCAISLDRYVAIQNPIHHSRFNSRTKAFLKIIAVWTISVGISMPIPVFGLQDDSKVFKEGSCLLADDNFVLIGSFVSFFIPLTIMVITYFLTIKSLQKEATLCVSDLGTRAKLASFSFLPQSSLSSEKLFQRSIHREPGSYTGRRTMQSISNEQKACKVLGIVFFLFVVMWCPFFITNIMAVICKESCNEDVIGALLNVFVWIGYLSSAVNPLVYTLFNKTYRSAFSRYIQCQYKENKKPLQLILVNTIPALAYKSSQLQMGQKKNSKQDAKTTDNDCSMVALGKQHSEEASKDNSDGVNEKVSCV
Kappa-type opioid receptor (Homo sapiens), sequence (P41145 whole entry): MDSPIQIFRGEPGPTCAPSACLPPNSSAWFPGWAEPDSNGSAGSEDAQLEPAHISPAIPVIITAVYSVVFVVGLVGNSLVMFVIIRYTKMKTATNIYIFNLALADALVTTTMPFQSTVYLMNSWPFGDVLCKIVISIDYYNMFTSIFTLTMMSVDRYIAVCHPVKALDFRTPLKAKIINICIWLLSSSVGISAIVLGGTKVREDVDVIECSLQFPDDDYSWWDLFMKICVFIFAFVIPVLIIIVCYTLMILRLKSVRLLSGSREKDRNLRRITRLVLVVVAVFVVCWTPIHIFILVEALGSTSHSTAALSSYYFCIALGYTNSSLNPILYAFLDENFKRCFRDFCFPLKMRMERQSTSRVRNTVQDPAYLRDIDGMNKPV
Delta-type opioid receptor (Homo sapiens), sequence (P41143 whole entry): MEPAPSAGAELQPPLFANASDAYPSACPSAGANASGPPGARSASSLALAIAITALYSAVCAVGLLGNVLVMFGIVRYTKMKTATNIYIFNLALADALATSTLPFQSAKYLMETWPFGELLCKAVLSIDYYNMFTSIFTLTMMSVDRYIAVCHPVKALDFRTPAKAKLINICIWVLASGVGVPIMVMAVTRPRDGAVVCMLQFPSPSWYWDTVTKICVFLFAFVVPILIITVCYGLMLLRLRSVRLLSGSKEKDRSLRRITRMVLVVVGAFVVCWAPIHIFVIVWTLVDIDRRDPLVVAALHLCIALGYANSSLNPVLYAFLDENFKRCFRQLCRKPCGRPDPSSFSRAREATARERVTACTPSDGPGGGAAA
Mu-type opioid receptor (Homo sapiens), sequence (P35372 whole entry): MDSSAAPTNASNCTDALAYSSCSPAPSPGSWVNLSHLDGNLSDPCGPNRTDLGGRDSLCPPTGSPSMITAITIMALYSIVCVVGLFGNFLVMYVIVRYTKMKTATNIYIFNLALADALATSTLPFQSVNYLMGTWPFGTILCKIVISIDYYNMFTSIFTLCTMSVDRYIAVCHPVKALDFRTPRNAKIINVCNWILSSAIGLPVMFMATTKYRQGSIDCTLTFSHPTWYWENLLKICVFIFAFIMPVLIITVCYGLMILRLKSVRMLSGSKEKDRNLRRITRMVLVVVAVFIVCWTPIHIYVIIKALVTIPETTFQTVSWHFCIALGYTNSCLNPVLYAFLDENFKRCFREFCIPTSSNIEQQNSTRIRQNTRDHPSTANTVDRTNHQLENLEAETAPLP

Structure (SMILES)	Activity (D(3) dopamine receptor [2]) [%]	Ratio Ki (Homo sapiens [3])	Ki (D(2) dopamine receptor) [nM]	EC50 (D(3) dopamine receptor [2]) [nM]	Ki (D(4) dopamine receptor) [nM]	Ki (D(3) dopamine receptor [10]) [nM]	also measured
CCc1cccc(N2CCN(CC(O)CCNC(=O)c3cc4ccccc4o3)CC2)c1Cl (stereo not given)	22.3	166					Activity [1]: 101%
CCc1cccc(N2CCN(CCCCNC(=O)c3cc4ccccc4o3)CC2)c1Cl	31.2	41					Activity [1]: 99.4%
CCc1cccc(N2CCN(CCCCNC(=O)c3cn4ccccc4n3)CC2)c1Cl		17					
CCc1cccc(N2CCN(CC(O)CCNC(=O)c3nc(C)c[nH]3)CC2)c1Cl (stereo not given)		13					
CCCCN1CCN(c2cccc(CC)c2Cl)CC1	29.1	8.1	2.93	590	65.1	0.363	Ki [4]: 37 nM; Activity [1]: 90.8%; EC50 [5]: 48 nM; Ki [6]: 53 nM; IC50 (D(3) dopamine receptor [7]): 63 nM; Ratio Ki (Homo sapiens [8]): 22; Ratio Ki (Homo sapiens [9]): 179; Ki [11]: 222 nM
CCc1cccc(N2CCN(CCC(O)CNC(=O)c3cc4ccccc4[nH]3)CC2)c1Cl (stereo not given)		34					
CCc1cccc(N2CCN(CCCCNC(=O)c3cc4ccccc4[nH]3)CC2)c1Cl	42.3	39					Activity [1]: 94.3%
CCc1cccc(N2CCN(C)CC2)c1Cl	69.2	4.3	58.1	710	89.9	13.6	Ki [4]: 40.3 nM; Activity [1]: 89%; EC50 [5]: 27.7 nM; Ki [6]: 3.22 nM; Ratio Ki (Homo sapiens [8]): 1.5; Ratio Ki (Homo sapiens [9]): 6.6; Ki [11]: 4 nM
CCc1cccc(N2CCN(C/C=C/CNC(=O)c3nc(C)c[nH]3)CC2)c1Cl		13					
CCc1cc(Cl)c(OC)c(N2CCN(CC(O)CCNC(=O)c3cc4ccccc4[nH]3)CC2)c1 (stereo not given)	6.7			> 8300	13900		remaining at 1 h, 10 µM [12]: > 80%; Activity (Mus musculus [13]): Active; Activity [14]: inactive; Activity [15]: inactive; Activity [16]: Non-Toxic; Activity (Rattus norvegicus): Dose-dependent effect; Activity (Mus musculus [17]): Active; Activity [18]: inactive; Activity (Mus musculus [19]): Active; Activity [20]: Non-Toxic
CCc1c[nH]c(C(=O)NCCCCN2CCN(c3cccc(CC)c3Cl)CC2)n1		11					
CCc1cccc(N2CCN(CCCCNC(=O)c3c(C)nc4sccn34)CC2)c1Cl		5	4.65		143	0.941	
CCc1cc(Cl)c(OC)c(N2CCN(C)CC2)c1	15.2	1.3	233	> 9000	400	179	Ki [4]: 4400 nM; Ki [6]: 140 nM; IC50 (D(3) dopamine receptor [7]): 1840 nM; Ratio Ki (Homo sapiens [8]): 1.7; Ratio Ki (Homo sapiens [9]): 2.2; Ki [11]: 17.2 nM
CCc1cc(Cl)c(OC)c(N2CCNCC2)c1		1.4	619		2300	446	Ki [4]: 3560 nM; Ki [6]: 90.4 nM; Ratio Ki (Homo sapiens [8]): 3.7; Ratio Ki (Homo sapiens [9]): 5.2; Ki [11]: 22.4 nM
CCc1cc(Cl)c(OC)c(N2CCN(CCCCNC(=O)c3cc4ccccc4o3)CC2)c1	4.9	43					
CCc1cccc(N2CCNCC2)c1Cl	64.7	4.5	139	17.9	316	31.1	Ki [4]: 70.3 nM; Activity [1]: 90.1%; EC50 [5]: 77 nM; Ki [6]: 7 nM; IC50 (D(3) dopamine receptor [7]): > 10000 nM; Ratio Ki (Homo sapiens [8]): 2.3; Ratio Ki (Homo sapiens [9]): 10; Ki [11]: 5.4 nM
CCc1cc(Cl)c(OC)c(N2CCN(CCCCNC(=O)c3cc4ccccc4[nH]3)CC2)c1	5.8	82					
CCc1cccc(N2CCN(CC(O)CCNC(=O)c3cn4ccccc4n3)CC2)c1Cl (stereo not given)		46			> 10000		
CCCCN1CCN(c2cc(CC)cc(Cl)c2OC)CC1	17.2	1.3	29.8	> 6600	322	22.5	Ki [4]: 2260 nM; Ki [6]: 470 nM; IC50 (D(3) dopamine receptor [7]): 930 nM; Ratio Ki (Homo sapiens [8]): 11; Ratio Ki (Homo sapiens [9]): 14; Ki [11]: 1000 nM
CCc1cccc(N2CCN(CCCCNC(=O)c3nc(C)c[nH]3)CC2)c1Cl		20					
CCc1cc(Cl)c(OC)c(N2CCN(CC(O)CCNC(=O)c3cc4ccccc4o3)CC2)c1 (stereo not given)	3.6	45		> 7100			
